Laboratory results reported in ChEMBL document CHEMBL2311295 (J Med Chem, 2013).

Legend:
HCT-116 [1] = assay: Ratio of IC50 for vinblastine-resistant human HCT116/VM46 cells to IC50 for human HCT116 cells; format: functional
Summary of the method: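 Ratio of IC50 in HCT116/VM46 to IC50 in HCT116. Both IC50 values come from the 72 h phosphatase (A405) growth inhibition assay: six concentrations up to 1,000 or 10,000 nM, run in duplicate, averaging 4–16 determinations each.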

HCT-116 [2] = assay: Cytotoxicity against human HCT116 cells after 72 hrs by phosphatase assay; format: functional, cell-based; settings: HCT-116, 72 h
Summary of the method: (§1)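 Cells diluted to 30,000 cells/mL in DMEM with 10% FBS and seeded into 96-well plates (100 μL per well), then grown 24 h at 37 °C under 5% CO2. Test agents were made as 1 mM DMSO stocks with 10-fold serial dilutions and tested at six concentrations over 0–1,000 nM or 0–10,000 nM, in duplicate, for 72 h. Acid phosphatase read-out: substrate in 0.1 M NaOAc pH 5.5 with 0.1% Triton X-100, 15 min at 37 °C, stopped with NaOH, A405.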

HCT-116/VM46 [3] = assay: Cytotoxicity against vinblastine-resistant human HCT116/VM46 cells after 72 hrs by phosphatase assay; format: functional, cell-based; settings: HCT-116/VM46, 72 h
Summary of the method: as §1, with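 “A405. IC50 is the mean of 4–16 determinations.” for “A405.”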

HCT-116 [4] = assay: Ratio of vinblastine IC50 to compound IC50 for human HCT116 cells; format: functional
Summary of the method: (§2)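 Both IC50 values come from the 72 h acid phosphatase (A405) proliferation assay: six concentrations over 0–1,000 or 0–10,000 nM, with each value the mean of 4–16 determinations.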

HCT-116/VM46 [5] = assay: Ratio of vinblastine IC50 to compound IC50 for vinblastine-resistant human HCT116/VM46 cells; format: functional; summary of the method: as §2
Tubulin (Sus scrofa) = Tubulin (Sus scrofa) (UniProt P02554+P02550); assay: Displacement of [3H]-vinblastine from pig tubulin at 7.2 x 10^-5 M after 60 mins; format: protein assay
Summary of the method: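 Purified porcine tubulin (100 µL tubulin solution diluted with 850 µL general tubulin buffer) preincubated with 25 µL of 7.2 × 10⁻⁵ M ³H-vinblastine, 15 min at 37 °C. Then 25 µL of 7.2 × 10⁻⁵ M unlabeled test alkaloid added, incubation continued 60 min. Displacement of bound ³H-vinblastine measured by a previously described procedure.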

Sequence of Tubulin (Sus scrofa) (P02550 whole entry, looked up): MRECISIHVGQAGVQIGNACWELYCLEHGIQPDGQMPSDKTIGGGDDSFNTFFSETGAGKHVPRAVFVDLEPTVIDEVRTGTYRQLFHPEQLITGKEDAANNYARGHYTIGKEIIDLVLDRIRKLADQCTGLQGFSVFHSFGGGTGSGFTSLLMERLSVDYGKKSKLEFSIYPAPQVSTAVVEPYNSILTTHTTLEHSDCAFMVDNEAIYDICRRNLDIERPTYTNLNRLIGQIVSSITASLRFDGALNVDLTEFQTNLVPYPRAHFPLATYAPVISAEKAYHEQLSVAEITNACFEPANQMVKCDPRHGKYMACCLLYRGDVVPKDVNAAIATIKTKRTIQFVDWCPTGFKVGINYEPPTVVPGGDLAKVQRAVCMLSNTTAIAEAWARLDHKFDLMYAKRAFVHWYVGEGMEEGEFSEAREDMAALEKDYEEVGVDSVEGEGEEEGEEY
Sequence of Tubulin (Sus scrofa) (P02554 whole entry, looked up): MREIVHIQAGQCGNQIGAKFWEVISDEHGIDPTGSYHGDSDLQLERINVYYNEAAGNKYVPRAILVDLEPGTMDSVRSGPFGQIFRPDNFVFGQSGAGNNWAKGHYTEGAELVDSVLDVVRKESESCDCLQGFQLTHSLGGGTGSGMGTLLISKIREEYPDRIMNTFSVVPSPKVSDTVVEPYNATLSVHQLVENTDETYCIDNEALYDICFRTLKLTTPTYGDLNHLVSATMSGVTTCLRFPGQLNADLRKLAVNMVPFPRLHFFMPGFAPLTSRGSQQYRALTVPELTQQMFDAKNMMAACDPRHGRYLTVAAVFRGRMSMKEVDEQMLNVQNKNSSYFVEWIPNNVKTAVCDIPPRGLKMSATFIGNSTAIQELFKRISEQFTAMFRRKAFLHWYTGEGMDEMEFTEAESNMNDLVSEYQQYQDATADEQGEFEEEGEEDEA

Row | Compound | Ratio IC50 (HCT-116 [1]) | IC50 (HCT-116 [2]) | IC50 (HCT-116/VM46 [3]) | Ratio IC50 (HCT-116 [4]) | Ratio IC50 (HCT-116/VM46 [5]) | inhibition (Tubulin (Sus scrofa))
1 | CC[C@]1(NC(=S)NC2CCCCC2)C[C@H]2CN(CCc3c([nH]c4ccccc34)[C@@](C(=O)OC)(c3cc4c(cc3OC)N(C)[C@H]3[C@@](O)(C(=O)OC)[C@H](OC(C)=O)[C@]5(CC)C=CCN6CC[C@]43[C@@H]65)C2)C1 | 26 | 0.02 µM | 0.52 µM |  |  | 
2 | CCNC(=O)N[C@@]1(CC)C[C@H]2CN(CCc3c([nH]c4ccccc34)[C@@](C(=O)OC)(c3cc4c(cc3OC)N(C)[C@H]3[C@@](O)(C(=O)OC)[C@H](OC(C)=O)[C@]5(CC)C=CCN6CC[C@]43[C@@H]65)C2)C1 |  | 0.00073 µM | 0.09 µM | 10 |  | 
3 | CC[C@]1(NC(=O)N2CCCCC2)C[C@H]2CN(CCc3c([nH]c4ccccc34)[C@@](C(=O)OC)(c3cc4c(cc3OC)N(C)[C@H]3[C@@](O)(C(=O)OC)[C@H](OC(C)=O)[C@]5(CC)C=CCN6CC[C@]43[C@@H]65)C2)C1 | 10 | 0.0039 µM | 0.05 µM |  |  | 
4 | CC[C@]1(O)C[C@H]2CN(CCc3c([nH]c4ccc(F)cc34)[C@@](C(=O)OC)(c3cc4c(cc3OC)N(C)[C@H]3[C@@](O)(C(=O)OC)[C@H](OC(C)=O)[C@]5(CC)C=CCN6CC[C@]43[C@@H]65)C2)C1 |  |  |  | 8 |  | 
5 | CCNC(=O)N[C@@]1(CC)C[C@H]2CN(CCc3c([nH]c4ccc(F)cc34)[C@@](C(=O)OC)(c3cc4c(cc3OC)N(C)[C@H]3[C@@](O)(C(=O)OC)[C@H](OC(C)=O)[C@]5(CC)C=CCN6CC[C@]43[C@@H]65)C2)C1 |  | 0.00062 µM | 0.07 µM | 10 | 10 | 
6 | CC[C@]1(NC(=O)Nc2ccc(-c3ccccc3)cc2)C[C@H]2CN(CCc3c([nH]c4ccccc34)[C@@](C(=O)OC)(c3cc4c(cc3OC)N(C)[C@H]3[C@@](O)(C(=O)OC)[C@H](OC(C)=O)[C@]5(CC)C=CCN6CC[C@]43[C@@H]65)C2)C1 |  | 0.0069 µM | 0.47 µM |  |  | 48.5%
7 | CC[C@]1(NC(=O)N(C)C)C[C@H]2CN(CCc3c([nH]c4ccccc34)[C@@](C(=O)OC)(c3cc4c(cc3OC)N(C)[C@H]3[C@@](O)(C(=O)OC)[C@H](OC(C)=O)[C@]5(CC)C=CCN6CC[C@]43[C@@H]65)C2)C1 | 10 | 0.0028 µM | 0.08 µM |  |  | 45.1%
8 | CC[C@]1(NC(=O)NC(C)C)C[C@H]2CN(CCc3c([nH]c4ccccc34)[C@@](C(=O)OC)(c3cc4c(cc3OC)N(C)[C@H]3[C@@](O)(C(=O)OC)[C@H](OC(C)=O)[C@]5(CC)C=CCN6CC[C@]43[C@@H]65)C2)C1 |  | 0.0057 µM | 0.53 µM | 10 |  | 
9 | CC[C@]1(NC(=O)NC)C[C@H]2CN(CCc3c([nH]c4ccccc34)[C@@](C(=O)OC)(c3cc4c(cc3OC)N(C)[C@H]3[C@@](O)(C(=O)OC)[C@H](OC(C)=O)[C@]5(CC)C=CCN6CC[C@]43[C@@H]65)C2)C1 |  | 0.00082 µM | 0.53 µM | 10 |  | 
10 | CC[C@]1(NC(=O)Nc2ccccc2OC)C[C@H]2CN(CCc3c([nH]c4ccccc34)[C@@](C(=O)OC)(c3cc4c(cc3OC)N(C)[C@H]3[C@@](O)(C(=O)OC)[C@H](OC(C)=O)[C@]5(CC)C=CCN6CC[C@]43[C@@H]65)C2)C1 |  | 0.00077 µM | 0.065 µM | 10 |  | 
11 | CCCNC(=O)N[C@@]1(CC)C[C@H]2CN(CCc3c([nH]c4ccccc34)[C@@](C(=O)OC)(c3cc4c(cc3OC)N(C)[C@H]3[C@@](O)(C(=O)OC)[C@H](OC(C)=O)[C@]5(CC)C=CCN6CC[C@]43[C@@H]65)C2)C1 |  | 0.0027 µM | 0.22 µM | 10 |  | 
12 | CC[C@]1(NC(=O)Nc2cccc(OC)c2)C[C@H]2CN(CCc3c([nH]c4ccccc34)[C@@](C(=O)OC)(c3cc4c(cc3OC)N(C)[C@H]3[C@@](O)(C(=O)OC)[C@H](OC(C)=O)[C@]5(CC)C=CCN6CC[C@]43[C@@H]65)C2)C1 |  | 0.00077 µM | 0.08 µM | 10 |  | 
13 | CC[C@]1(NC(N)=S)C[C@H]2CN(CCc3c([nH]c4ccccc34)[C@@](C(=O)OC)(c3cc4c(cc3OC)N(C)[C@H]3[C@@](O)(C(=O)OC)[C@H](OC(C)=O)[C@]5(CC)C=CCN6CC[C@]43[C@@H]65)C2)C1 |  | 0.0077 µM | 2 µM |  |  | 
14 | CC[C@]1(NC(=O)NC2CC2)C[C@H]2CN(CCc3c([nH]c4ccccc34)[C@@](C(=O)OC)(c3cc4c(cc3OC)N(C)[C@H]3[C@@](O)(C(=O)OC)[C@H](OC(C)=O)[C@]5(CC)C=CCN6CC[C@]43[C@@H]65)C2)C1 |  | 0.00073 µM | 0.085 µM | 10 |  | 
15 | CC[C@]1(NC(=S)Nc2ccccc2)C[C@H]2CN(CCc3c([nH]c4ccccc34)[C@@](C(=O)OC)(c3cc4c(cc3OC)N(C)[C@H]3[C@@](O)(C(=O)OC)[C@H](OC(C)=O)[C@]5(CC)C=CCN6CC[C@]43[C@@H]65)C2)C1 |  | 0.04 µM | 0.65 µM |  |  | 
16 | CC[C@]1(NC(=O)NCc2ccccc2)C[C@H]2CN(CCc3c([nH]c4ccccc34)[C@@](C(=O)OC)(c3cc4c(cc3OC)N(C)[C@H]3[C@@](O)(C(=O)OC)[C@H](OC(C)=O)[C@]5(CC)C=CCN6CC[C@]43[C@@H]65)C2)C1 |  | 0.0073 µM | 0.74 µM |  |  | 
